Here are results for eleven compounds from ChEMBL document CHEMBL1148779, “Synthesis and biological evaluation of imidazoquinoxalinones, imidazole analogues of pyrroloiminoquinone marine natural products” (J Med Chem, 2007).

Active and inactive are the calls of the source. The calls are words filed in the database; no cut-off is given here.

The test system of one series is HCT-116. Kind of series: Inhibition of human HCT116 cells. Type of series: functional, cell-based. The method in brief: (§1)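 MTT assay. HCT-116 cells were grown in McCoy's 5a with 10% FBS and 2 mM L-glutamine. A-431 cells were grown in DMEM with 10% FBS and 4 mM L-glutamine. Cells were plated at 10 000/well and dosed after 24 h. HCT-116 was tested at 0.3–100 µM and A-431 at 0.1–100 µM, for 48 h at 37 °C. MTT (final 0.3 mg/mL) was added for 3 h and formazan dissolved in DMSO. A570 was read and % cytotoxicity taken versus untreated control. Makaluvamine C at 10 µM was the positive control.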

The subject of another series is A-431. Kind of series: Inhibition of human A431 cells. Type of series: functional, cell-based. In a few lines: as §1
The nature of series [1]: Toxicity in mouse at 400 mg/kg, ip. Type of series: organism-based. The arrangement: dose 400 mg/kg, route intraperitoneal. To be noted: in vivo. The method in brief:
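Acute toxicity in mice: the drug was formulated so that 400 mg/kg IP was given in 1 mL. Single IP doses of 400, 200 and 100 mg/kg were given (1, 0.5, 0.25 mL/mouse), using the body weight and strain planned for the hollow fiber assay. Mice were followed for 14 days for morbidity (body weight loss) and mortality. If mice died, the dose was halved serially in single mice until a tolerated dose was reached.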

Series [2] in a line: (§2) Growth inhibition of NCI60 cells. To be noted: Homo sapiens; for TGI: read-out: Log TGI (converted). Type of series: functional.
The subject of another series is NCI60. The description is as §2. It counts as functional. To be noted: Homo sapiens.
The species entered for a further series is Homo sapiens. Kind of series: Inhibition of human recombinant topoisomerase 2. In a few lines:
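Relaxation assay with recombinant human topoisomerase II (p170), 4 units, and 0.25 µg supercoiled pRYG DNA. Buffer: 50 mM Tris pH 8.0, 120 mM KCl, 10 mM MgCl2, 0.5 mM DTT, 0.5 mM ATP. Drug was added in varying amounts for 45 min at 37 °C. Reactions were stopped with SDS and proteinase K, then extracted with chloroform/isoamyl alcohol. Products were run on a 1% agarose gel and stained with ethidium bromide. Etoposide was the positive control.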

A further series relates to BT-549. Kind of series: Growth inhibition of human BT549 cells. It counts as functional.
A further series has as its system MDA-MB-231. Kind of series: Growth inhibition of human MDA-MB-231 cells. It counts as functional.
The subject of another series is MDA-MB-435. Kind of series: Growth inhibition of human MDA-MB-435 cells. It counts as functional.
A further series concerns MDA-N. Kind of series: Growth inhibition of human MDA-N cells. Type of series: functional.

For `COCc1nc2c3n1CCN=C3C=C(N)C2=O`, the IC50 in the series with HCT-116 and with A-431 was 3 µM throughout.
`O=C1C(NCc2ccccc2)=CC2=NCCn3cnc1c32` returned an MTD in series [1] of 12.5 mg/kg. For the same compound, in series [2], the GI50 was 0.617 µM, the LC50 is 14.8 µM and the TGI is 2.82 µM.
For `O=C1C(NCCc2ccccc2)=CC2=NCCn3cnc1c32`, in [2], halving of growth (GI50) required 0.166 µM, the LC50 was 5.5 µM and the TGI was 1.07 µM.
On to `CC(=O)NC1=C(C)C(=O)c2ncn3c2C1=NCC3`, for which growth in series [2] was halved (GI50) at 46.8 µM. In the series on NCI60, the result was inactive.
Turning to `O=C1C(NCCc2ccc(O)cc2)=CC2=NCCn3cnc1c32`, in series [2], the GI50 was 2.51 µM, the LC50 was 40.7 µM and the TGI was 14.1 µM.
In the case of `O=C1C(NCCc2c[nH]c3ccccc23)=CC2=NCCn3cnc1c32`, the result in the series filed under Homo sapiens was Active. In [2], it took 0.234 µM to inhibit growth by half (GI50), the LC50 was 6.76 µM and the TGI is 0.871 µM.
As for `CC(=O)NC1=C(C)C(=O)c2nc(COC(C)=O)n3c2C1=NCC3`, the result in the series on NCI60 was inactive.
In the case of `COc1cc([C@@H]2c3cc4c(cc3[C@@H](O[C@@H]3O[C@@H]5CO[C@@H](C)O[C@H]5[C@H](O)[C@H]3O)[C@H]3COC(=O)[C@H]23)OCO4)cc(OC)c1O`, the outcome in the series filed under Homo sapiens was Active.
For `O=C1C(NCCO)=CC2=NCCn3cnc1c32`, in series [2], the GI50 is 1.1 µM, the LC50 is 20 µM and the TGI was 4.27 µM.
The corresponding values for `NC1=CC2=NCCn3cnc(c32)C1=O` are 4.57 µM, 35.5 µM and 12.3 µM.
As to `CC(=O)NC1=C(C)C(=O)c2nc(C)n3c2C1=NCC3`, the GI50 is less than 0.01 µM in the series on BT-549; 12.9 µM with MDA-MB-231; 19.1 µM with MDA-MB-435; 18.6 µM with MDA-N; 52.5 µM in series [2]. The TGI in [2] was 81.3 µM. The outcome in the series with NCI60 was inactive.
